According to ChEMBL document CHEMBL1125736, “N-[(omega-amino-1-hydroxyalkyl)phenyl]methanesulfonamide derivatives with class III antiarrhythmic activity” (1991):

How the values were obtained:
Format in all cases: functional
Oryctolagus cuniculus [1] = species: Oryctolagus cuniculus; test: Tested for effective refractory period measured at a pacing rate of 1 Hz in vitro with rabbit heart tissue preparations.
How it was run: (§1)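 Isolated rabbit heart tissues, all from one heart, each its own baseline; 2 h equilibration, perfusate changed every 15 min, basal stimulation 2 Hz between measurements. Exposed to 10^-7, 10^-6 and 10^-5 M drug, 15 min each; values reported at 10^-5 M as percent change from baseline. Drug solutions prepared daily in glass-distilled water. Force and rate recorded on polygraph.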

Oryctolagus cuniculus [2] = species: Oryctolagus cuniculus; test: Tested for effective refractory period measured at a pacing rate of 3 Hz in vitro with rabbit heart tissue preparations.; parameters: unit: %; how it was run: as §1
Oryctolagus cuniculus [3] = species: Oryctolagus cuniculus; test: Tested for conduction time measured at a pacing rate of 3 Hz in vitro with rabbit heart tissue preparations.; how it was run: as §1
Oryctolagus cuniculus [4] = species: Oryctolagus cuniculus; test: Tested for force of contraction measured in mg at a pacing rate of 2 Hz in vitro with rabbit heart tissue preparations.; how it was run: as §1
Oryctolagus cuniculus [5] = species: Oryctolagus cuniculus; test: Tested for conduction time measured at a pacing rate of 1 Hz in vitro with rabbit heart tissue preparations.; how it was run: as §1
Oryctolagus cuniculus [6] = species: Oryctolagus cuniculus; test: Tested for rate automaticity measured in beats per minute from unpaced right atria of rabbit heart.; how it was run: as §1

## CCCCCCC[N+](CC)(CC)CCCCc1ccc(Cl)cc1.O=P([O-])(O)O [CLOFILIUM PHOSPHATE]
Oryctolagus cuniculus [1]
  ERP1: 3
Oryctolagus cuniculus [2]
  ERP3: 3.4
Oryctolagus cuniculus [3]
  CT3: -1.4
Oryctolagus cuniculus [4]
  FOC: -10
Oryctolagus cuniculus [5]
  CT1: 0
Oryctolagus cuniculus [6]
  Rate: -22

## CCCCCCCN(CC)CCCC(=O)c1ccc(NS(C)(=O)=O)cc1
Oryctolagus cuniculus [1]
  ERP1: 6.6
Oryctolagus cuniculus [2]
  ERP3: 9.4
Oryctolagus cuniculus [3]
  CT3: 0.6
Oryctolagus cuniculus [4]
  FOC: -6.7
Oryctolagus cuniculus [5]
  CT1: -2.7
Oryctolagus cuniculus [6]
  Rate: -21

## CC1CCN(CCCC(O)c2ccc(NS(C)(=O)=O)cc2)CC1 (stereo unspecified)
Oryctolagus cuniculus [1]
  ERP1: 4.5
Oryctolagus cuniculus [2]
  ERP3: 10.5
Oryctolagus cuniculus [3]
  CT3: -6.5
Oryctolagus cuniculus [4]
  FOC: -1
Oryctolagus cuniculus [5]
  CT1: -2

## CCCCCCCCCCN(CC)CCCC(O)c1ccc(NS(C)(=O)=O)cc1 (stereo unspecified)
Oryctolagus cuniculus [1]
  ERP1: 11.8
Oryctolagus cuniculus [2]
  ERP3: 16.1
Oryctolagus cuniculus [3]
  CT3: 74.3
Oryctolagus cuniculus [4]
  FOC: -23.1
Oryctolagus cuniculus [5]
  CT1: 63.2
Oryctolagus cuniculus [6]
  Rate: -11

## CCCCCCN(CC)CCCC(O)c1ccc(NS(C)(=O)=O)cc1 (stereo unspecified)
Oryctolagus cuniculus [1]
  ERP1: 12.1
Oryctolagus cuniculus [2]
  ERP3: 7.8
Oryctolagus cuniculus [3]
  CT3: 0
Oryctolagus cuniculus [4]
  FOC: -10.9
Oryctolagus cuniculus [5]
  CT1: -6.5
Oryctolagus cuniculus [6]
  Rate: -16

## CCCCCCCN(CC)CC(O)c1ccc(NS(C)(=O)=O)cc1 (stereo unspecified)
Oryctolagus cuniculus [1]
  ERP1: 22.9
Oryctolagus cuniculus [2]
  ERP3: 26.2
Oryctolagus cuniculus [4]
  FOC: -7
Oryctolagus cuniculus [5]
  CT1: 10.2
Oryctolagus cuniculus [6]
  Rate: -38

## CS(=O)(=O)Nc1ccc(C(O)CCCN2CCCCCCC2)cc1 (stereo unspecified)
Oryctolagus cuniculus [1]
  ERP1: 21.4
Oryctolagus cuniculus [2]
  ERP3: 23.5
Oryctolagus cuniculus [3]
  CT3: -4.7
Oryctolagus cuniculus [4]
  FOC: -5.6
Oryctolagus cuniculus [5]
  CT1: -4.5
Oryctolagus cuniculus [6]
  Rate: -10

## CCCCCN(CC)CCCC(O)c1ccc(NS(C)(=O)=O)cc1 (stereo unspecified)
Oryctolagus cuniculus [1]
  ERP1: 20.8
Oryctolagus cuniculus [2]
  ERP3: 11.6
Oryctolagus cuniculus [3]
  CT3: 11.9
Oryctolagus cuniculus [4]
  FOC: 17.1
Oryctolagus cuniculus [5]
  CT1: 8.6
Oryctolagus cuniculus [6]
  Rate: -20
